Data set [1] can be described thus: Pharmacokinetics of TS IIA, Sal B and PNS. The format is in vivo, guinea pigs. The conditions noted are these: RW administration, NPs versus compound solution, not dose-normalised. In outline: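 Guinea pigs (250–300 g; 78, two groups) received round-window dosing of loaded PLGA NPs (12.43 μg/kg TS IIA, 766.38 μg/kg Sal B, 1.05/2.08/2.31 mg/kg R1/Rg1/Rb1) or solution in ethanol/glycerol/PEG 400 2:1:2 (0.73, 8, 3.13/4.38/3.82 mg/kg); saline blank. At 0.17–36 h under anesthesia, perilymph was drawn through the RWM and plasma taken from cardiac blood. Acetic ether (TS IIA, Sal B) or methanol (PNS) extraction, HPLC; n=3.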

Data set [2] in a line: In vitro release of TS IIA, Sal B and PNS from PLGA NPs and of free drugs. Type of data set: physicochemical. Particulars: saline containing 0.2% SDS, dialysis, 37°C; for released from NPs: PLGA NPs loaded with TS IIA, Sal B, PNS, within 72 hours; for free drug released: free drugs (control), first 6 hours. In outline:
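Dialysis release: a sealed bag with sample dispersed in 2.0 mL saline plus 0.2% (w/v) SDS was immersed in 30 mL of the same medium at 37°C with horizontal shaking at 100 rpm. 1 mL of medium was withdrawn at set intervals and drug content measured by HPLC.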

Data set [3] is classed as physicochemical. The conditions noted are these: PLGA NPs loaded with TS IIA, Sal B, PNS; PLGA L:G 50:50; RP-HPLC. In outline:
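Free drug: a dialysis bag (8–14 kDa cutoff) holding 2 mL saline with 0.2% SDS was placed in 25 mL nanosuspension for 12 h, and the bag contents were assayed by HPLC. Total drug: 1 mL nanosuspension dissolved in acetonitrile, extracted with methanol, 0.22-μm filtered. C18 column, 25°C, acetonitrile/0.05% phosphoric acid gradient, 1.0 mL/min, 203 nm (PNS) or 280 nm (TS IIA, Sal B). EE calculated from free and total drug.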

Data set [4] is described as follows: Maximum solubility in mixed solvents. Type of data set: physicochemical. The conditions noted are these: mixed solvents (ethanol/glycerol/PEG 400 = 2:1:2), organic solvent or mixture.
The format of data set [5] is in vivo, guinea pigs.
Data set [6] is described as follows: In vitro release of coumarin-6 from PLGA NPs. Type of data set: physicochemical. Particulars: PBS (pH 7.4), 72 hours, 37°C. In outline: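 A dialysis bag holding 3.0 mL nanosuspension plus 2.0 mL PBS pH 7.4 sat in 15 mL PBS pH 7.4 at 37°C, stirred at 100 rpm. At set time points 1 mL of medium was withdrawn and replaced with fresh medium, and coumarin-6 was quantified by HPLC.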

Where [7] appears, read: PL, guinea pigs, RW administration, NPs versus solution.

The source of these data is publication PMC4257110 (International Journal of Nanomedicine, 2014).

Values after ≈ are worked out from the molar mass of the structure shown.

For `CC(C)=CCC[C@](C)(O[C@@H]1O[C@H](CO)[C@@H](O)[C@H](O)[C@H]1O)[C@H]1CC[C@]2(C)[C@@H]1[C@H](O)C[C@@H]1[C@@]3(C)CC[C@H](O)C(C)(C)[C@@H]3[C@@H](O[C@@H]3O[C@H](CO)[C@@H](O)[C@H](O)[C@H]3O[C@@H]3OC[C@@H](O)[C@H](O)[C@H]3O)C[C@]12C` [R1, notoginsenoside R1], in data set [1], the “AUC0–t in the PL, NPs greater compared with compound solution” value (“AUC0–t … compared with compound solution” below) was found to be 4.0 fold and the “Cmax in the PL, NPs higher compared with compound solution” value (from here on “Cmax … compared with compound solution”) is reported as 14.4 fold. Besides, in data set [2], the “released from NPs” value is recorded as “completely released” and the free drug released is reported as over 79%. Also, in data set [3], the “entrapment efficiency of the NPs” value is listed as 37.87%.

Consider `CC(C)=CCC[C@](C)(O[C@@H]1O[C@H](CO[C@@H]2O[C@H](CO)[C@@H](O)[C@H](O)[C@H]2O)[C@@H](O)[C@H](O)[C@H]1O)[C@H]1CC[C@]2(C)[C@@H]1[C@H](O)C[C@@H]1[C@@]3(C)CC[C@H](O[C@@H]4O[C@H](CO)[C@@H](O)[C@H](O)[C@H]4O[C@@H]4O[C@H](CO)[C@@H](O)[C@H](O)[C@H]4O)C(C)(C)[C@@H]3CC[C@]12C` [Rb1, ginsenoside Rb1], for which, in data set [1], the “AUC0–t … compared with compound solution” value amounted to 7.1 fold and the “Cmax … compared with compound solution” value was found to be 16.7 fold. Moreover, in data set [2], the “released from NPs” value is on record as 76.0% and the free drug released is on record as over 79%. Besides, in data set [3], the “entrapment efficiency of the NPs” value is on record as 93.56%.

For the compound `CC(C)=CCC[C@](C)(O[C@@H]1O[C@H](CO)[C@@H](O)[C@H](O)[C@H]1O)[C@H]1CC[C@]2(C)[C@@H]1[C@H](O)C[C@@H]1[C@@]3(C)CC[C@H](O)C(C)(C)[C@@H]3[C@@H](O[C@@H]3O[C@H](CO)[C@@H](O)[C@H](O)[C@H]3O)C[C@]12C` [Rg1, ginsenoside Rg1], in data set [1], the “AUC0–t … compared with compound solution” value is 3.1 fold and the “Cmax … compared with compound solution” value came out at 10.0 fold. For the same compound, in data set [2], the “released from NPs” value is given as 76.2% and the free drug released was over 79%. In addition, in data set [3], the “entrapment efficiency of the NPs” value came out at 44.98%.

As to `Cc1coc2c1C(=O)C(=O)c1c-2ccc2c1CCCC2(C)C` [TS IIA, tanshinone IIA], the solubility (commonly how much of the substance goes into solution per volume) in data set [4] was determined as 1830 µg/mL (≈ 6.22 mM). For the same compound, in data set [2], the “released from NPs” value is recorded as 23.6% and the free drug released is listed as over 79%. Moreover, the “entrapment efficiency of the NPs” value in data set [3] was determined as 91.81%.

For `CCN(CC)c1ccc2cc(-c3nc4ccccc4s3)c(=O)oc2c1` [coumarin-6], in data set [5] (setting [7]), the “AUC0–t in PL, NPs higher than coumarin-6 solution” value is given as 4.7 fold and the “Cmax in PL, NPs higher than coumarin-6 solution” value is reported as 10.9 fold. For the same compound, in data set [5] (RW administration of coumarin-6 NPs), the “time up to which coumarin-6 was found in the PL” value is “up to 96 hours”. The “time after which no coumarin-6 was detected in PL” value in data set [5] (RW administration of coumarin-6 solution) worked out at 36 h. In addition, in data set [5] (plasma of several guinea pigs, RW administration of coumarin-6 NPs or solution), the “coumarin-6 detected in the plasma” value was “An infinitesimal amount”. In data set [6], the “in vitro cumulative release of coumarin-6 from the NPs” value is reported as under 2%.

Regarding salvianolic acid B [Sal B], in data set [2], the “released from NPs” value worked out at 93.0% and the free drug released is listed as over 79%. For the same compound, the “entrapment efficiency of the NPs” value in data set [3] is 92.88%.
